According to ChEMBL document CHEMBL1131099, “Biologically active oligodeoxyribonucleotides. 5. 5'-End-substituted d(TGGGAG) possesses anti-human immunodeficiency virus type 1 activity by forming a G-quadruplex structure” (J Med Chem, 1998):

Key:
MT4 [1] = test: Cytotoxicity was measured against MT-4 cells using MTT assay.; format: functional; conditions: Homo sapiens
MT4 [2] = test: In vitro inhibitory activity for cytopathicities induced by HIV-1III B against MT-4 cells.; format: functional, cell-based; conditions: Homo sapiens
Summary of the method: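 Exponentially growing MT-4 cells were pelleted (140g, 5 min), infected in a small volume of RPMI-1640 with 100 TCID50 HIV-1 IIIB for 1 h, washed, and plated at 2.5 × 10⁴ cells/well with serial oligonucleotide dilutions. Viability was read by MTT at day 6. IC50 was taken from dose-response curves, as the mean of duplicate or quadruplicate ± SD.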

SMILES	CC50 (MT4 [1]) [µM]	IC50 (MT4 [2]) [µM]
Cc1cn([C@H]2C[C@H](OP(=O)(O)OC[C@H]3O[C@@H](n4cnc5c(=O)[nH]c(N)nc54)C[C@@H]3OP(=O)(O)OC[C@H]3O[C@@H](n4cnc5c(=O)[nH]c(N)nc54)C[C@@H]3OP(=O)(O)OC[C@H]3O[C@@H](n4cnc5c(=O)[nH]c(N)nc54)C[C@@H]3OP(=O)(O)OC[C@H]3O[C@@H](n4cnc5c(N)ncnc54)C[C@@H]3OP(=O)(O)OC[C@H]3O[C@@H](n4cnc5c(=O)[nH]c(N)nc54)C[C@@H]3O)[C@@H](COCc3ccc4ccc5cccc6ccc3c4c56)O2)c(=O)[nH]c1=O	> 40	1.8
Cc1cn([C@H]2C[C@H](OP(=O)(O)OC[C@H]3O[C@@H](n4cnc5c(=O)[nH]c(N)nc54)C[C@@H]3OP(=O)(O)OC[C@H]3O[C@@H](n4cnc5c(=O)[nH]c(N)nc54)C[C@@H]3OP(=O)(O)OC[C@H]3O[C@@H](n4cnc5c(=O)[nH]c(N)nc54)C[C@@H]3OP(=O)(O)OC[C@H]3O[C@@H](n4cnc5c(N)ncnc54)C[C@@H]3OP(=O)(O)OC[C@H]3O[C@@H](n4cnc5c(=O)[nH]c(N)nc54)C[C@@H]3O)[C@@H](COCc3ccc4ccccc4c3)O2)c(=O)[nH]c1=O	> 40	2
Cc1cn([C@H]2C[C@H](OP(=O)(O)OC[C@H]3O[C@@H](n4cnc5c(=O)[nH]c(N)nc54)C[C@@H]3OP(=O)(O)OC[C@H]3O[C@@H](n4cc(C)c(=O)[nH]c4=O)C[C@@H]3OP(=O)(O)OC[C@H]3O[C@@H](n4cnc5c(=O)[nH]c(N)nc54)C[C@@H]3OP(=O)(O)OC[C@H]3O[C@@H](n4cnc5c(N)ncnc54)C[C@@H]3OP(=O)(O)OC[C@H]3O[C@@H](n4cnc5c(=O)[nH]c(N)nc54)C[C@@H]3O)[C@@H](COCc3ccc(OCc4ccccc4)c(OCc4ccccc4)c3)O2)c(=O)[nH]c1=O	> 24	> 24
Cc1cn([C@H]2C[C@H](OP(=O)(O)OC[C@H]3O[C@@H](n4cnc5c(O)nc(N)nc54)C[C@@H]3OP(=O)(O)OC[C@H]3O[C@@H](n4cnc5c(O)nc(N)nc54)C[C@@H]3OP(=O)(O)OC[C@H]3O[C@@H](n4cnc5c(O)nc(N)nc54)C[C@@H]3O)[C@@H](COCc3ccc(OCc4ccccc4)c(OCc4ccccc4)c3)O2)c(=O)[nH]c1=O	> 40	4.6
Cc1cn([C@H]2C[C@H](OP(=O)(O)OC[C@H]3O[C@@H](n4cc(C)c(=O)[nH]c4=O)C[C@@H]3OP(=O)(O)OC[C@H]3O[C@@H](n4cc(C)c(=O)[nH]c4=O)C[C@@H]3OP(=O)(O)OC[C@H]3O[C@@H](n4cc(C)c(=O)[nH]c4=O)C[C@@H]3OP(=O)(O)OC[C@H]3O[C@@H](n4cc(C)c(=O)[nH]c4=O)C[C@@H]3OP(=O)(O)OC[C@H]3O[C@@H](n4cc(C)c(=O)[nH]c4=O)C[C@@H]3O)[C@@H](COCc3ccc(OCc4ccccc4)c(OCc4ccccc4)c3)O2)c(=O)[nH]c1=O	> 24	> 24
Cc1cn([C@H]2C[C@H](OP(=O)(O)OC[C@H]3O[C@@H](n4cnc5c(O)nc(N)nc54)C[C@@H]3OP(=O)(O)OC[C@H]3O[C@@H](n4cnc5c(O)nc(N)nc54)C[C@@H]3OP(=O)(O)OC[C@H]3O[C@@H](n4cnc5c(O)nc(N)nc54)C[C@@H]3OP(=O)(O)OC[C@H]3O[C@@H](n4cnc5c(N)ncnc54)C[C@@H]3O)[C@@H](COCc3ccc(OCc4ccccc4)c(OCc4ccccc4)c3)O2)c(=O)[nH]c1=O	> 40	1.9
Cc1cn([C@H]2C[C@H](OP(=O)(O)OC[C@H]3O[C@@H](n4cnc5c(=O)[nH]c(N)nc54)C[C@@H]3OP(=O)(O)OC[C@H]3O[C@@H](n4cnc5c(=O)[nH]c(N)nc54)C[C@@H]3OP(=O)(O)OC[C@H]3O[C@@H](n4cnc5c(=O)[nH]c(N)nc54)C[C@@H]3OP(=O)(O)OC[C@H]3O[C@@H](n4cnc5c(N)ncnc54)C[C@@H]3OP(=O)(O)OC[C@H]3O[C@@H](n4cnc5c(=O)[nH]c(N)nc54)C[C@@H]3O)[C@@H](COCc3ccccc3)O2)c(=O)[nH]c1=O	> 40	> 40
Cc1cn([C@H]2C[C@H](OP(=O)(O)OC[C@H]3O[C@@H](n4cnc5c(=O)[nH]c(N)nc54)C[C@@H]3OP(=O)(O)OC[C@H]3O[C@@H](n4cnc5c(=O)[nH]c(N)nc54)C[C@@H]3OP(=O)(O)OC[C@H]3O[C@@H](n4cnc5c(=O)[nH]c(N)nc54)C[C@@H]3OP(=O)(O)OC[C@H]3O[C@@H](n4cnc5c(=O)[nH]c(N)nc54)C[C@@H]3OP(=O)(O)OC[C@H]3O[C@@H](n4cnc5c(=O)[nH]c(N)nc54)C[C@@H]3O)[C@@H](COCc3ccc(OCc4ccccc4)c(OCc4ccccc4)c3)O2)c(=O)[nH]c1=O	> 40	0.26
Cc1cn([C@H]2C[C@H](OP(=O)(O)OC[C@H]3O[C@@H](n4cc(C)c(=O)[nH]c4=O)C[C@@H]3OP(=O)(O)OC[C@H]3O[C@@H](n4cnc5c(=O)[nH]c(N)nc54)C[C@@H]3OP(=O)(O)OC[C@H]3O[C@@H](n4cnc5c(=O)[nH]c(N)nc54)C[C@@H]3OP(=O)(O)OC[C@H]3O[C@@H](n4cnc5c(=O)[nH]c(N)nc54)C[C@@H]3OP(=O)(O)OC[C@H]3O[C@@H](n4cnc5c(=O)[nH]c(N)nc54)C[C@@H]3O)[C@@H](COCc3ccc(OCc4ccccc4)c(OCc4ccccc4)c3)O2)c(=O)[nH]c1=O	> 40	0.56
Cc1cn([C@H]2C[C@H](OP(=O)(O)OC[C@H]3O[C@@H](n4cnc5c(=O)[nH]c(N)nc54)C[C@@H]3OP(=O)(O)OC[C@H]3O[C@@H](n4cnc5c(=O)[nH]c(N)nc54)C[C@@H]3OP(=O)(O)OC[C@H]3O[C@@H](n4cnc5c(=O)[nH]c(N)nc54)C[C@@H]3OP(=O)(O)OC[C@H]3O[C@@H](n4cnc5c(N)ncnc54)C[C@@H]3OP(=O)(O)OC[C@H]3O[C@@H](n4cnc5c(=O)[nH]c(N)nc54)C[C@@H]3O)[C@@H](COC3(c4ccccc4)c4ccccc4-c4ccccc43)O2)c(=O)[nH]c1=O	> 40	1.3
Cc1cn([C@H]2C[C@H](OP(=O)(O)OC[C@H]3O[C@@H](n4cnc5c(=O)[nH]c(N)nc54)C[C@@H]3OP(=O)(O)OC[C@H]3O[C@@H](n4cnc5c(=O)[nH]c(N)nc54)C[C@@H]3OP(=O)(O)OC[C@H]3O[C@@H](n4cnc5c(=O)[nH]c(N)nc54)C[C@@H]3OP(=O)(O)OC[C@H]3O[C@@H](n4cnc5c(N)ncnc54)C[C@@H]3OP(=O)(O)OC[C@H]3O[C@@H](n4cnc5c(=O)[nH]c(N)nc54)C[C@@H]3O[Si](c3ccccc3)(c3ccccc3)C(C)(C)C)[C@@H](CO)O2)c(=O)[nH]c1=O	7.7	> 40
Cc1cn([C@H]2C[C@H](OP(=O)(O)OC[C@H]3O[C@@H](n4cnc5c(=O)[nH]c(N)nc54)C[C@@H]3OP(=O)(O)OC[C@H]3O[C@@H](n4cnc5c(=O)[nH]c(N)nc54)C[C@@H]3OP(=O)(O)OC[C@H]3O[C@@H](n4cnc5c(=O)[nH]c(N)nc54)C[C@@H]3OP(=O)(O)OC[C@H]3O[C@@H](n4cnc5c(N)ncnc54)C[C@@H]3OP(=O)(O)OC[C@H]3O[C@@H](n4cnc5c(=O)[nH]c(N)nc54)C[C@@H]3O)[C@@H](COC3(c4ccccc4)c4ccccc4Oc4ccccc43)O2)c(=O)[nH]c1=O	> 40	0.95
Cc1cn([C@H]2C[C@H](OP(=O)(O)OC[C@H]3O[C@@H](n4cnc5c(=O)[nH]c(N)nc54)C[C@@H]3OP(=O)(O)OC[C@H]3O[C@@H](n4cnc5c(=O)[nH]c(N)nc54)C[C@@H]3OP(=O)(O)OC[C@H]3O[C@@H](n4cnc5c(=O)[nH]c(N)nc54)C[C@@H]3OP(=O)(O)OC[C@H]3O[C@@H](n4cnc5c(N)ncnc54)C[C@@H]3OP(=O)(O)OC[C@H]3O[C@@H](n4cnc5c(=O)[nH]c(N)nc54)C[C@@H]3O)[C@@H](COCc3ccc(-c4ccccc4)cc3)O2)c(=O)[nH]c1=O	> 40	2.8
Cc1cn([C@H]2C[C@H](OP(=O)(O)OC[C@H]3O[C@@H](n4cnc5c(=O)[nH]c(N)nc54)C[C@@H]3OP(=O)(O)OC[C@H]3O[C@@H](n4cnc5c(=O)[nH]c(N)nc54)C[C@@H]3OP(=O)(O)OC[C@H]3O[C@@H](n4cnc5c(=O)[nH]c(N)nc54)C[C@@H]3OP(=O)(O)OC[C@H]3O[C@@H](n4cnc5c(N)ncnc54)C[C@@H]3OP(=O)(O)OC[C@H]3O[C@@H](n4cnc5c(=O)[nH]c(N)nc54)C[C@@H]3O)[C@@H](CO)O2)c(=O)[nH]c1=O	> 40	> 40
Cc1cn([C@H]2C[C@H](OP(=O)(O)OC[C@H]3O[C@@H](n4cc(C)c(=O)[nH]c4=O)C[C@@H]3OP(=O)(O)OC[C@H]3O[C@@H](n4cnc5c(O)nc(N)nc54)C[C@@H]3OP(=O)(O)OC[C@H]3O[C@@H](n4cnc5c(O)nc(N)nc54)C[C@@H]3OP(=O)(O)OC[C@H]3O[C@@H](n4cnc5c(O)nc(N)nc54)C[C@@H]3O)[C@@H](COCc3ccc(OCc4ccccc4)c(OCc4ccccc4)c3)O2)c(=O)[nH]c1=O	40	> 40
Cc1cn([C@H]2C[C@H](OP(=O)(O)OC[C@H]3O[C@@H](n4cnc5c(=O)[nH]c(N)nc54)C[C@@H]3OP(=O)(O)OC[C@H]3O[C@@H](n4cnc5c(=O)[nH]c(N)nc54)C[C@@H]3OP(=O)(O)OC[C@H]3O[C@@H](n4cnc5c(=O)[nH]c(N)nc54)C[C@@H]3OP(=O)(O)OC[C@H]3O[C@@H](n4cnc5c(N)ncnc54)C[C@@H]3OP(=O)(O)OC[C@H]3O[C@@H](n4cnc5c(=O)[nH]c(N)nc54)C[C@@H]3O)[C@@H](COC(c3ccccc3)c3ccccc3)O2)c(=O)[nH]c1=O	> 40	4.3
COc1ccc(C(OC[C@H]2O[C@@H](n3cc(C)c(=O)[nH]c3=O)C[C@@H]2OP(=O)(O)OC[C@H]2O[C@@H](n3cnc4c(=O)[nH]c(N)nc43)C[C@@H]2OP(=O)(O)OC[C@H]2O[C@@H](n3cnc4c(=O)[nH]c(N)nc43)C[C@@H]2OP(=O)(O)OC[C@H]2O[C@@H](n3cnc4c(=O)[nH]c(N)nc43)C[C@@H]2OP(=O)(O)OC[C@H]2O[C@@H](n3cnc4c(N)ncnc43)C[C@@H]2OP(=O)(O)OC[C@H]2O[C@@H](n3cnc4c(=O)[nH]c(N)nc43)C[C@@H]2O)(c2ccccc2)c2ccc(OC)cc2)cc1	38	1
Cc1cn([C@H]2C[C@H](OP(=O)(O)OC[C@H]3O[C@@H](n4cnc5c(=O)[nH]c(N)nc54)C[C@@H]3OP(=O)(O)OC[C@H]3O[C@@H](n4cnc5c(=O)[nH]c(N)nc54)C[C@@H]3OP(=O)(O)OC[C@H]3O[C@@H](n4cnc5c(=O)[nH]c(N)nc54)C[C@@H]3OP(=O)(O)OC[C@H]3O[C@@H](n4cnc5c(=O)[nH]c(N)nc54)C[C@@H]3O)[C@@H](COCc3ccc(OCc4ccccc4)c(OCc4ccccc4)c3)O2)c(=O)[nH]c1=O	> 40	0.66
